Experimental data of several laboratories.
Lines come from different studies, so protocols differ.
Target: Serine/threonine-protein kinase TAO1 (TAOK1, Homo sapiens, UniProt Q7L7X3)
One construct used (Q7L7X3 1-1001): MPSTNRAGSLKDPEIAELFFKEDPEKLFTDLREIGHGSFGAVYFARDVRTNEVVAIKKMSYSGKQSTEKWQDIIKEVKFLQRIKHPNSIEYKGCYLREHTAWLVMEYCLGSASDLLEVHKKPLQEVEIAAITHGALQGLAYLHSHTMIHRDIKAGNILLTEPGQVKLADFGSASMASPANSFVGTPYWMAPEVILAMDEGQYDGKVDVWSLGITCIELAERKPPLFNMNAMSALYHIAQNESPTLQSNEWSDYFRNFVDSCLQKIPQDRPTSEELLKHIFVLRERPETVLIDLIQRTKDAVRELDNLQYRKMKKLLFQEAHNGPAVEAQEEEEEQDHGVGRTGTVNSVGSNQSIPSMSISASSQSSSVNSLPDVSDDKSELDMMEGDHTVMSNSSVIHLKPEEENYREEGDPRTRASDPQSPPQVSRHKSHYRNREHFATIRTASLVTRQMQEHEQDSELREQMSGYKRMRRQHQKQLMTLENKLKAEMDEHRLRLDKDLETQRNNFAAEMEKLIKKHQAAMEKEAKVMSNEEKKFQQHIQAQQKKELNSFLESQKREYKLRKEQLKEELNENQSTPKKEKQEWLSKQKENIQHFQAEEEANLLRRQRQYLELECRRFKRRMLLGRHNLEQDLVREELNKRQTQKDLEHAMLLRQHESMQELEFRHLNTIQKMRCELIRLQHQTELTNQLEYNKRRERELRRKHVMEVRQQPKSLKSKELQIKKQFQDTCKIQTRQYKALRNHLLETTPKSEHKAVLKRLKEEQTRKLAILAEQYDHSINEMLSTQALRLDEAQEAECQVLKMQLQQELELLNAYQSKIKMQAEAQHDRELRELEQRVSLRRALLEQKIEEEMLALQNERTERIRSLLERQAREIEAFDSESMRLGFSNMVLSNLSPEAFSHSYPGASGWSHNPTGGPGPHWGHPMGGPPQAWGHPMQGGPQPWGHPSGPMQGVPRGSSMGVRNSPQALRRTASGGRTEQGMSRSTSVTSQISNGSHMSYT

SMILES	test	conditions	quantity	value
O=C(Nc1cccnn1)N1CC(C/C=C/c2cncc(Oc3ccc(C(F)(F)F)cn3)n2)C1	cell-free assay, competition with immobilised ligand	1 µM	remaining binding	91%
FC(F)(F)Oc1cccc(-c2cnc3ccc(-c4ccncc4)nn23)c1	enzyme activity, inhibitor, radiometric	1 µM	activity vs control	83%
Cc1c(C(=O)O)cc(-c2ccc(C3CCNCC3)cc2)c2ccc(-c3ccc(C(F)(F)F)cc3)cc12	binding, competition with immobilised ligand	1 µM	remaining binding	100%
Nc1ncnc2occ(-c3ccc(NC(=O)Nc4cc(C(F)(F)F)ccc4F)cc3)c12	cell-free assay, inhibitor	20 µM	remaining signal	0.3%
CCCOc1ccc(OC)c(F)c1C(=O)c1ccc(C(=O)N[C@@H]2CNC[C@H]2NC(=O)c2ccc3[nH]ncc3c2)cc1	enzyme activity, inhibitor	10 µM	remaining activity	74%
COc1cc(/C=C/C(=O)CC(=O)/C=C/c2ccc(O)c(OC)c2)ccc1O	enzyme activity, inhibitor	1 µM	activity vs control	84%
COc1cc(Nc2cnc(C#N)c(O[C@H](C)CN(C)C)n2)ncc1-c1cnn(C)c1	enzyme activity, inhibitor, radiometric	10 µM	remaining activity	75%
O=C1Nc2ccc(Cl)cc2C1=Cc1cc(Cl)c(O)c(Cl)c1	cell-free assay	0.5 µM	remaining signal	71.6%
CC(C)(O)[C@H]1CC[C@H](Nc2ccc3ncc(-c4cccc(C(F)(F)F)c4)n3n2)CC1	enzyme activity, inhibitor	1 µM	remaining activity	82.6%
Cc1cc(C)c(-n2ccn3nc(-c4cccnc4)cc23)cc1NC(=O)c1cc(C#N)cc(S(F)(F)(F)(F)F)c1	cell-free assay, competition with immobilised ligand	0.1 µM	remaining binding	45.2%
CNC(=O)c1cc(Oc2ccc(NC(=O)Nc3ccc(Cl)c(C(F)(F)F)c3)cc2)ccn1	cell-free assay	0.5 µM	remaining signal	82%
FC(F)c1nc2ccccc2n1-c1nc(N2CCOCC2)nc(N2CCOCC2)n1	enzyme activity, inhibitor	10 µM	remaining activity	93%
Cc1cc(NC(=O)c2cccc3cc(-c4cccc5[nH]nc(N)c45)ccc23)ccc1F	enzyme activity, inhibitor	0.1 µM	activity vs control	103%
COc1ccc2cc(OCC3(C(=O)O)CN(C(=O)c4ccc(F)cc4)C3)ccc2c1	cell-free assay, competition with immobilised ligand	1 µM	remaining binding	100%
O=C1NC(=O)c2cc(Nc3ccc(F)cc3)c(Nc3ccc(F)cc3)cc21	cell-free assay	0.5 µM	remaining signal	90.3%
Oc1cccc(-c2nc(N3CCOCC3)c3oc4ncccc4c3n2)c1	enzyme activity, inhibitor	10 µM	remaining activity	84%
CNC(=O)Nc1ccc2c(c1)CC[C@@]21OC(=O)N(CC(=O)N(Cc2ccc(F)cc2)[C@@H](C)C(F)(F)F)C1=O	cell-free assay, competition with immobilised ligand	1 µM	remaining binding	94%
O=C(Nc1cnn(-c2csc(C(=O)NC3COC3)c2)c1)Nc1c(F)cccc1Cl	enzyme activity, inhibitor	5 µM	remaining activity	90.6%
COc1cc(-c2cn(C3CCc4ccccc4N(CC(F)(F)F)C3=O)nn2)ccc1-n1ccc(C)n1 (centres unmarked)	cell-free assay, competition with immobilised ligand	1 µM	remaining binding	92%
Cc1ccc(NC(=O)c2ccc(C)c(C(F)(F)F)c2)cc1C#Cc1nn(C2CCC(O)CC2)c2ncnc(N)c12 (centres unmarked)	cell-free assay	10 µM	remaining signal	18%
